Measured values of several laboratories.
Lines come from different studies, so protocols differ.
Target: Insulin-like growth factor 1 receptor (IGF1R, Homo sapiens, UniProt P08069)

Cc1cc(NC(=O)c2cccc(S(F)(F)(F)(F)F)c2)cc(-n2ccn3nc(-c4cccnc4)cc23)c1  remaining binding (cell-free assay, competition with immobilised ligand; 1 µM): 100%
Cc1cnc(Nc2ccc(C(=O)N3CCC(N4CCCC4)CC3)cc2)nc1-c1cc2ccccc2s1  remaining binding (binding, competition with immobilised ligand; 1 µM): 45%
c1cncc(-c2cccc(Nc3nccc(NC4CCCCC4)n3)c2)c1  remaining binding (binding, competition with immobilised ligand; 10 µM): 67%
COc1cnc(Nc2cccc(S(N)(=O)=O)c2)nc1N1CCN(c2ccccc2)C(=O)C1  remaining binding (binding, competition with immobilised ligand; 1 µM): 100%
CN(C)c1ncc(F)c(-c2cnn3ncccc23)n1  remaining binding (binding; 1 µM): 100%
C=CC(=O)N1CCC(C(=O)NCC(=O)N2CCN(c3nc(-c4cnc(N)nc4C(F)F)nc(N4CCOCC4)n3)CC2)CC1  remaining binding (binding, competition with immobilised ligand; 1 µM): 100%
CC(=O)c1c(NS(C)(=O)=O)c2cc(-c3ccc(Cl)cc3)c(-c3ccc(Cl)cc3Cl)nc2n(C)c1=O  remaining binding (cell-free assay, competition with immobilised ligand; 1 µM): 100%
CC(C)(C)c1ccc(-c2nc(CBr)nn2-c2cccc(O)c2)cc1  remaining binding (cell-free assay, competition with immobilised ligand; 10 µM): 95%
CN(CCCC(F)(F)F)c1nccc(-c2cnn3ncccc23)n1  remaining binding (binding; 1 µM): 100%
N#Cc1ccccc1CSc1nnc2c(n1)[nH]c1ccccc12  remaining binding (binding, competition with immobilised ligand; 10 µM): 91%
c1cnn2ncc(-c3ccnc(N4CCC45COC5)n3)c2c1  remaining binding (binding; 1 µM): 97%
CCN1CCN(Cc2ccc(C(=O)Nc3ccc(C)c(Oc4ccc5c(c4)CC(=O)N5)c3)cc2C(F)(F)F)CC1  remaining binding (binding, competition with immobilised ligand; 1 µM): 100%
CC(C)CC(=O)N1CCc2nc(-c3ccc(Br)cc3)nc(N(C)Cc3ccccc3)c2C1  remaining binding (cell-free assay, competition with immobilised ligand; 0.1 µM): 83%
CN(C)c1nccc(-c2cnn3ncccc23)n1  remaining binding (binding; 1 µM): 100%
Cn1nc(C(=O)NCc2ccc(C(=O)O)cc2)cc1-c1ccc2[nH]ccc2c1  remaining binding (cell-free assay, competition with immobilised ligand; 0.1 µM): 91%
O=C(c1ccc(Nc2ncc(Cl)c(-c3cc4ccccc4s3)n2)cc1)N1CCC(N2CCCC2)CC1  remaining binding (binding, competition with immobilised ligand; 1 µM): 40%
C[C@@H]1CN(c2ccc3ncc(-c4ccc5[nH]nc(C6CC6)c5c4)n3n2)C[C@H](C)O1  remaining binding (binding, competition with immobilised ligand; 50 nM): 99%
N[C@H]1CCN(c2nccc(-c3cnn4ncccc34)n2)C1  remaining binding (binding; 1 µM): 81%
COc1ccc2c(c1)O[C@@H](c1ccc(OC)c(OC)c1)C[C@H]2NC(=O)C1(c2ccc3c(c2)OC(F)(F)O3)CC1  remaining binding (cell-free assay, competition with immobilised ligand; 1 µM): 90%
CN(C)c1nccc(-c2cnc3ncccn23)n1  remaining binding (binding; 1 µM): 89%
O=C(c1ccc(Nc2nccc(-c3cc4ccccc4s3)n2)cc1)N1CCC(N2CCCC2)CC1  remaining binding (binding, competition with immobilised ligand; 1 µM): 100%
O=C(O)c1cc(-c2ccc(C3CCNCC3)cc2)c2ccc(-c3ccc(C(F)(F)F)cc3)cc2c1  remaining binding (cell-free assay, competition with immobilised ligand; 1 µM): 95%
O=C(Nc1c[nH]nc1C(=O)NC1CCNCC1)c1cc(F)cc(F)c1  remaining binding (binding, competition with immobilised ligand; 1 µM): 100%
C[C@H]1CCN(c2nccc(-c3cnn4ncccc34)n2)C1  remaining binding (binding; 1 µM): 90%
O=C1NC(c2ccccn2)Sc2ccccc21 (stereo not shown)  remaining binding (cell-free assay, competition with immobilised ligand; 1 µM): 80%
